pIC50: −log10 of the molar value. Values after ≈ are worked out from the molar mass of the structure shown.
Key:
[1] = Solubility of the compound in alphaMEM containing 5% FCS and 1% DMSO by HPLC analysis; type: physicochemical
Outline: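 Saturated drug solutions were incubated at 37 °C in αMEM with 5% FCS and 1% DMSO. Dissolved drug was quantified by HPLC.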

[2] = test system: HCT-116; assay: Cytotoxicity against human HCT116 cells incubated for 4 hrs under anaerobic condition measured after 5 days by sulforhodamine B assay; type: functional, cell-based
Outline: (§1)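 STR-authenticated, mycoplasma-free HCT116 cells in αMEM + 5% FCS were seeded at 700 cells/well and allowed 2 h to attach. Drug was added from DMSO stocks (<1% DMSO) in serial 3-fold dilutions for 4 h, oxic or anoxic (Pd-catalyst anaerobic chamber, medium pre-equilibrated ≥3 days). After washing, cells regrew for 5 days before SRB staining and IC50 determination.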

[3] = test system: HCT-116; assay: Hypoxic cytotoxicity ratio of IC50 for human HCT116 cells under oxic condition to IC50 for human HCT116 cells under anoxic condition
Outline: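 HCT116 cells, 700 per well and attached 2 h, got a 4 h exposure to 3-fold serial dilutions (<1% DMSO) under air or in a Pd-catalyst anaerobic chamber with pre-equilibrated medium. Cells were washed, regrown 5 days, and stained with sulforhodamine B to give IC50. HCR = oxic IC50 / anoxic IC50.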

[4] = test system: HCT-116; assay: (§2) Hypoxia radiosensitization activity in human HCT116 cells assessed as survival ratio by measuring ratio of cell survival with 15 Gy radiation in absence to presence of compound at anoxic IC50 preincubated for 1 hr followed by 15 Gy irradiation measured after 10 days by methylene blue staining-based cell counting method; type: functional
Outline: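 Anoxic HCT116 cells were seeded at 10^5/well and treated at the anoxic IC50 concentration for 1 h at room temperature. They were irradiated with 15 Gy (60Co, ~2 Gy/min) in a sealed steel box, then plated clonogenically. Colonies of >50 cells were counted […]. SR15 = survival with radiation / survival with drug + radiation.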

[5] = test system: HCT-116; assay: (§3) Hypoxia radiosensitization activity in human HCT116 cells assessed as sensitizer enhancement ratio by measuring ratio of radiation dose for 1% survival in absence to presence of compound at 9.8 mM preincubated for 1 hr followed by irradiation measured after 10 days by methylene blue staining-based cell counting method; type: functional
[6] = test system: HCT-116; assay: as §3, with “method relative to misonidazole” for “method”; type: functional
[7] = test system: HCT-116; assay: as §2, with “with” for “with 15 Gy”, “9.8 mM” for “anoxic IC50”, “6 to 29” for “15”; type: functional
[8] = test system: HCT-116; assay: as §2, with “with” for “with 15 Gy”, “9.8 mM” for “anoxic IC50”, “6 to 29” for “15”, “method relative to misonidazole” for “method”; type: functional
[9] = Toxicity in NIH-III mouse at 10 ml/kg, iv; details: in vivo
Outline: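 MTD was the highest dose without drug-related deaths, >15% body-weight loss or severe morbidity. MAD was the maximum dose soluble in the injection volume. Vehicle was 0.9% saline with 1% DMSO, or for phosphate prodrugs saline with 2 molar equivalents of NaHCO3.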

[10] = test system: Plasma; assay: Cmax in plasma of NIH-III mouse xenografted with human HCT116 cells at 1.24 mmol/kg, iv administered as single dose by HPLC analysis; type: ADME, organism-based; design: dose 1.24 mmol/kg, route intravenous; details: in vivo
Outline: (§4)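 Female NIH-III mice bearing subcutaneous HCT116 xenografts (10^6 cells inoculated). At ca. 300 mm3 tumor size, a single i.v. dose was given at the MAD or 75% of the MTD. Vehicle was 0.9% saline with 1% DMSO, or saline with 2 molar equivalents NaHCO3 for phosphate prodrugs. Plasma and tumor were sampled at multiple times by cardiac puncture and excision, assayed by HPLC, and analysed noncompartmentally.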

[11] = Tmax in plasma of NIH-III mouse xenografted with human HCT116 cells at 1.24 mmol/kg, iv administered as single dose by HPLC analysis; type: ADME, organism-based
Outline: (§5)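 Female NIH-III mice bearing subcutaneous HCT116 tumors (10^6 cells; ~300 mm3) got a single i.v. dose at the MAD or 75% of the MTD. Vehicle was saline with 1% DMSO, or saline with 2 equivalents of NaHCO3 for the phosphates. Plasma and tumor were sampled at multiple times by cardiac puncture and excision, drug was measured by HPLC, and Tmax came from noncompartmental analysis.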

[12] = Cmax in tumor of NIH-III mouse xenografted with human HCT116 cells at 1.24 mmol/kg, iv administered as single dose by HPLC analysis; type: ADME, organism-based, Neoplasm; design: dose 1.24 mmol/kg, route intravenous; details: in vivo; outline: as §4
[13] = Tmax in tumor of NIH-III mouse xenografted with human HCT116 cells at 1.24 mmol/kg, iv administered as single dose by HPLC analysis; type: ADME, organism-based, Neoplasm; details: 0.93 mmol/kg, in the assay text read “0.93 mmol/kg” for “1.24 mmol/kg”; outline: as §5
[14] = test system: HCT-116; assay: (§6) In vivo hypoxia radiosensitization activity in human HCT116 cells xenografted in NIH-III mouse assessed as survival ratio by measuring ratio of cell survival with 12.5 Gy radiation in absence to presence of compound at 1.24 mmol/kg, iv pretreated as single dose for 10 mins followed by irradiation measured after 18 hrs by excision assay; type: functional
[15] = Electrophilicity of the compound in pH 7 phosphate buffer assessed as one-electron reduction potential
Outline: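 The one-electron reduction potential was set by pulse radiolysis equilibria at pH 7.0 (2.5 mM phosphate), established within 20 µs against benzylviologen, methylviologen or triquat. ΔE came from equilibrium constants via the Nernst equation, at three concentration ratios and 22 ± 2 °C.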

[16] = test system: HCT-116; assay: Cytotoxicity against human HCT116 cells at anoxic IC50 incubated for 1 hr at 21 degC by clonogenic survival assay; details: hct-116, 1 h
[17] = test system: Mus musculus; assay: Toxicity in NIH-III mouse xenografted with human HCT116 cells assessed as change in body weight with 12.5 Gy radiation at 0.93 mmol/kg, iv administered as single dose; details: in vivo
[18] = test system: HCT-116; assay: as §3, with “0.03” for “9.8”; type: functional
[19] = test system: HCT-116; assay: as §3, with “0.03” for “9.8”, “method relative to misonidazole” for “method”; type: functional
[20] = test system: HCT-116; assay: as §2, with “with” for “with 15 Gy”, “0.03 mM” for “anoxic IC50”, “6 to 29” for “15”; type: functional
[21] = test system: HCT-116; assay: as §2, with “with” for “with 15 Gy”, “0.03 mM” for “anoxic IC50”, “6 to 29” for “15”, “method relative to misonidazole” for “method”; type: functional
[22] = test system: HCT-116; assay: Cytotoxicity against human HCT116 cells incubated for 4 hrs under aerobic condition measured after 5 days by sulforhodamine B assay; type: cell-based; outline: as §1
[23] = test system: HCT-116; assay: Cytotoxicity against human HCT116 cells at anoxic IC50 incubated for 1 hr at 21 degC by sulforhodamine B assay; type: cell-based; details: hct-116, 1 h
[24] = test system: HCT-116; assay: as §3, with “0.4” for “9.8”; type: functional
[25] = test system: HCT-116; assay: as §3, with “0.4” for “9.8”, “method relative to misonidazole” for “method”; type: functional
[26] = test system: HCT-116; assay: as §2, with “with” for “with 15 Gy”, “0.4 mM” for “anoxic IC50”, “6 to 29” for “15”; type: functional
[27] = test system: HCT-116; assay: as §2, with “with” for “with 15 Gy”, “0.4 mM” for “anoxic IC50”, “6 to 29” for “15”, “method relative to misonidazole” for “method”; type: functional
[28] = test system: Mus musculus; assay: Drug level in NIH-III mouse assessed as maximum achievable dose at 10 ml/kg, iv; type: ADME; details: in vivo
Outline: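 Non-tumor-bearing female NIH-III mice (~20 g) received freshly prepared solutions i.v. at 10 mL/kg in 0.9% saline with 1% DMSO, or saline with 2 molar equivalents NaHCO3 for phosphate prodrugs. MAD was the maximum dose that dissolved in the injection volume.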

[29] = test system: Plasma; assay: Cmax in plasma of NIH-III mouse xenografted with human HCT116 cells at 1.12 mmol/kg, iv administered as single dose by HPLC analysis; type: ADME, organism-based; design: dose 1.12 mmol/kg, route intravenous; details: in vivo; outline: as §4
[30] = Tmax in plasma of NIH-III mouse xenografted with human HCT116 cells at 1.12 mmol/kg, iv administered as single dose by HPLC analysis; type: ADME, organism-based; outline: as §5
[31] = Cmax in tumor of NIH-III mouse xenografted with human HCT116 cells at 1.12 mmol/kg, iv administered as single dose by HPLC analysis; type: ADME, organism-based, Neoplasm; design: dose 1.12 mmol/kg, route intravenous; details: in vivo; outline: as §4
[32] = Tmax in tumor of NIH-III mouse xenografted with human HCT116 cells at 1.12 mmol/kg, iv administered as single dose by HPLC analysis; type: ADME, organism-based, Neoplasm; outline: as §5
[33] = test system: HCT-116; assay: as §6, with “1.12” for “1.24”; type: functional
[34] = test system: HCT-116; assay: as §2, with “with” for “with 15 Gy”, “0.11 mM” for “anoxic IC50”, “6 to 29” for “15”; type: functional
[35] = test system: HCT-116; assay: as §2, with “with” for “with 15 Gy”, “0.11 mM” for “anoxic IC50”, “6 to 29” for “15”, “method relative to misonidazole” for “method”; type: functional
[36] = test system: Plasma; assay: Cmax in plasma of NIH-III mouse xenografted with human HCT116 cells at 0.60 mmol/kg, iv administered as single dose by HPLC analysis; type: ADME, organism-based; design: dose 0.6 mmol/kg, route intravenous; details: in vivo; outline: as §4
[37] = Tmax in plasma of NIH-III mouse xenografted with human HCT116 cells at 0.60 mmol/kg, iv administered as single dose by HPLC analysis; type: ADME, organism-based; details: 0.6 mmol/kg; outline: as §5
[38] = Cmax in tumor of NIH-III mouse xenografted with human HCT116 cells at 0.60 mmol/kg, iv administered as single dose by HPLC analysis; type: ADME, organism-based, Neoplasm; design: dose 0.6 mmol/kg, route intravenous; details: in vivo; outline: as §4
[39] = Tmax in tumor of NIH-III mouse xenografted with human HCT116 cells at 0.60 mmol/kg, iv administered as single dose by HPLC analysis; type: ADME, organism-based, Neoplasm; details: 0.6 mmol/kg; outline: as §5
[40] = test system: HCT-116; assay: as §6, with “0.6” for “1.24”; type: functional

In the case of `O=[N+]([O-])c1cncn1CCN1CCOCC1` [NIMORAZOLE], the solubility [1] was over 100 mM, the pIC50 [2] was 2.01 and the “Ratio IC50” value [3] was 0.8. For the same molecule, the Ratio [4] was 37, the Ratio [5] was 1.8 and the “fold change (FC)” value [6] was 1.27. For the same molecule, the Ratio [7] was 44.9, the “fold change (FC)” value [8] was 7.28 and the MTD [9] was 1240 µmol/kg. For the same molecule, the Cmax [10] was 1210 µM, the Tmax [11] was 5 min and the Cmax [12] was 91 µM. The Tmax [13] was 10 min, the Ratio [14] was 4 and the Activity [15] was -457 mV. The Activity [16] was “Non-Toxic” and the Activity [17] was “Non-Toxic”.

For `O=[N+]([O-])c1nccn1CS(=O)(=O)N1CCOCC1`, the solubility [1] was 1.08 mM (≈ 0.298 mg/mL), the pIC50 [2] was 4.52 and the “Ratio IC50” value [3] was 11. The Ratio [4] was 3.8, the Ratio [18] was 1.11 and the “fold change (FC)” value [19] was 0.87. For the same molecule, the Ratio [20] was 2, the “fold change (FC)” value [21] was 0.58 and the pIC50 [22] was 2.32 to 3.42. The Activity [23] was “Non-Toxic”.

With `O=[N+]([O-])c1nccn1CCS(=O)(=O)NCCN1CCOCC1` the solubility [1] was over 163 mM, the pIC50 [2] was 3.40 and the “Ratio IC50” value [3] was 10. The Ratio [4] was 6, the Ratio [24] was 1.357 and the “fold change (FC)” value [25] was 0.92. The Ratio [26] was 5, the “fold change (FC)” value [27] was 0.57 and the Drug uptake [28] was 1.12 mmol/kg. It also gave a Cmax [29] of 1040 µM, a Tmax [30] of 5 min and a Cmax [31] of 410 µM. The Tmax [32] was 10 min, the Ratio [33] was 2 and the pIC50 [22] was 2.32 to 3.42. The Activity [16] was “Non-Toxic”.

For `O=[N+]([O-])c1nccn1CS(=O)(=O)NCCO`, the Ratio [34] was 1.8, the “fold change (FC)” value [35] was 0.47 and the Drug uptake [28] was 0.6 mmol/kg. It also gave a Cmax [36] of 570 µM, a Tmax [37] of 5 min and a Cmax [38] of 94 µM. For the same molecule, the Tmax [39] was 10 min, the Ratio [40] was 2.4 and the pIC50 [22] was 2.32 to 3.42. The Activity [16] was “Non-Toxic”.
